Measurements reported in ChEMBL document CHEMBL4257594 (J Med Chem, 2018).
Activity calls are given as the source filed them. The rule behind the calls is not given here.

Assays:
HUVEC [1] = assay: Anti-angiogenic activity against HUVEC after 24 hrs by scintillation counting based [3H]-thymidine incorporation assay; format: functional, cell-based; settings: Homo sapiens
Procedure, shortened: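 HUVEC seeded at 2000 cells/well and left to settle overnight, then drug added in triplicate for 24 h. Mean ± SD of three independent experiments run in triplicate.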

CYP3A4 = CYP3A4 (Homo sapiens, UniProt P08684); assay: (§1) Inhibition of human liver microsome CYP3A4 at 1 uM expressed in baculosomes using fluorogenic-DBOMF as substrate preincubated for 10 mins followed by substrate addition and measured after 60 mins by fluorescence based assay; format: ADME, microsomes; settings: recombinant CYP3A4 expressed in baculosomes, probe DBOMF (fluorogenic)
Chain of CYP3A4 (P08684 whole entry): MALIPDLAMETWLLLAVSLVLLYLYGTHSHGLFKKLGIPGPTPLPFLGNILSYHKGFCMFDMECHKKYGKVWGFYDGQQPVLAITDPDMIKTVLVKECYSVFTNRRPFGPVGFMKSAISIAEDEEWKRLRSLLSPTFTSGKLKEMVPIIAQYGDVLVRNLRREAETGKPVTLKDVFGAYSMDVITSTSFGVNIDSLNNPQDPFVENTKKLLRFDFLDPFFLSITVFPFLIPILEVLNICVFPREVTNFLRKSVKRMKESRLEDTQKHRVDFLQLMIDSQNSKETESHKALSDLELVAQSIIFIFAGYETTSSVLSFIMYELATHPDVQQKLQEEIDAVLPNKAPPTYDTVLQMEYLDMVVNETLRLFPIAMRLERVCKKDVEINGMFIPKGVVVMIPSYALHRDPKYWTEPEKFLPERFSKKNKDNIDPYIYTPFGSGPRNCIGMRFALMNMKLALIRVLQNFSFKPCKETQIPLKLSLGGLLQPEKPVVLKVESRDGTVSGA
Procedure, shortened: (§2)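 CYP3A4 baculosomes preincubated with drug at 1 µM for 10 min at 37 °C before Vivid green substrate added. Fluorescence (ex/em 485/520) read 60 min after substrate addition. Percent inhibition set against 10 μM ketoconazole as the 100% control; mean ± SD of three independent experiments run in triplicate.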

Cytochrome P450 3A4 [2] = target: T1, Cytochrome P450 3A4 (Homo sapiens, UniProt P08684); assay: as §1; format: ADME, microsomes; settings: microsomes, 1 h, 1 µM; procedure, shortened: as §2
T1 sequence (P08684 whole entry): as above

[3] = target: Non-selective voltage-gated ion channel VDAC1 (Homo sapiens) (UniProt P21796); assay: Binding affinity to VDAC1 (unknown origin) at 10 uM using itraconazole as probe by photoaffinity probe competitor assay
Chain of Non-selective voltage-gated ion channel VDAC1 (Homo sapiens) (P21796 whole entry): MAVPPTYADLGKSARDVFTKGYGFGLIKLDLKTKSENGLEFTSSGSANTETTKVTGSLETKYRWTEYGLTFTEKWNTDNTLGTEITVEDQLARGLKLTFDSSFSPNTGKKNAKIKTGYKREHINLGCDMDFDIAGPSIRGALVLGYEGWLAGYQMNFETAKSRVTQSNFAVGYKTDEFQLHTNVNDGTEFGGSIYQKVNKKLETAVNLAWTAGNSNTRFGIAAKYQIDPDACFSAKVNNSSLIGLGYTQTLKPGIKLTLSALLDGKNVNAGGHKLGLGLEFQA

[4] = target: T2, NPC intracellular cholesterol transporter 1 (Homo sapiens) (UniProt O15118); assay: Binding affinity to NPC1 in HUVEC assessed as increase in cholesterol accumulation in late endosome/lysosome at 0.2 uM after 14 hrs by filipin staining-based confocal microscopy; format: cell-based
T2 sequence (whole entry): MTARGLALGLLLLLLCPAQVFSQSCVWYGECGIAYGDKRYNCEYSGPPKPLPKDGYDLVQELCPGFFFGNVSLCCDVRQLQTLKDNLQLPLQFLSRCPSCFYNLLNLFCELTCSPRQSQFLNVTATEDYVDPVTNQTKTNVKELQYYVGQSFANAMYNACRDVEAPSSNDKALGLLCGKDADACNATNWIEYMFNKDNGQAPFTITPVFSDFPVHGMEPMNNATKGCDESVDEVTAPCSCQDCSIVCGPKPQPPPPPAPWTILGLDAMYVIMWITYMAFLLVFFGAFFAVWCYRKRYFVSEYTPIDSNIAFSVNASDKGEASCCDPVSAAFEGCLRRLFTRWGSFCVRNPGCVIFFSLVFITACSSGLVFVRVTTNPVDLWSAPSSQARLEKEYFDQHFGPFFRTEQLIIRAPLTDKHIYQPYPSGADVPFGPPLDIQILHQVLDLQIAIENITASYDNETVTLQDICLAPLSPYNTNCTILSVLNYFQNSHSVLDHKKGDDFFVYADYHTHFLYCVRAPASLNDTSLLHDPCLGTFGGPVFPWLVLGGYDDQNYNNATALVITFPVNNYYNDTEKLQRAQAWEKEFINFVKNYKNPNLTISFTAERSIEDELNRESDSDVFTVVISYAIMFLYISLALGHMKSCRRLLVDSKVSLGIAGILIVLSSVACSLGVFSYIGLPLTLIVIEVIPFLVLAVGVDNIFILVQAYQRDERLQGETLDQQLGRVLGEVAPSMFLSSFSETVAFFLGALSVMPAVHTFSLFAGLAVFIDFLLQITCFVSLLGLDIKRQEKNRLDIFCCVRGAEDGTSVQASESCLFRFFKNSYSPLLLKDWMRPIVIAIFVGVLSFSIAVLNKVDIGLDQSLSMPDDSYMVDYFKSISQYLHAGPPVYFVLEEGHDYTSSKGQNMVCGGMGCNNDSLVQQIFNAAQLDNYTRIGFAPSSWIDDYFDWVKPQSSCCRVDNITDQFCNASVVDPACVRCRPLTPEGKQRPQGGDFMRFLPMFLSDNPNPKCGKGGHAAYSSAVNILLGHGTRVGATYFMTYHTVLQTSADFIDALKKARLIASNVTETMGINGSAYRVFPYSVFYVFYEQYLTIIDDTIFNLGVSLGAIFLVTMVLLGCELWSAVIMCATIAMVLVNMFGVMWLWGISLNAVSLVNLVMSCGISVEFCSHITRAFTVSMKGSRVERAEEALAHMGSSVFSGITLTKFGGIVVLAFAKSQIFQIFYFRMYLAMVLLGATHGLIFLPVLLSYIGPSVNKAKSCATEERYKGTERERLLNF
Procedure, shortened: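 Methods give HUVEC (2,000) on chamber slides, settled overnight, then 0.1 µM drug or DMSO for 14 h; legend gives 0.2 μM for 24 h. Cells fixed in 4% paraformaldehyde for 15 min, then stained with 50 µg/ml filipin for 1 h in the dark. Imaged by confocal microscopy at 360/460 nm.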

HUVEC [5] = assay: Antiangiogenic activity in HUVEC assessed as inhibition of tube formation at 5 uM after 24 hrs by matrigel assay relative to control; format: functional; settings: Homo sapiens
Procedure, shortened: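 HUVEC (70,000 per well) plated on Matrigel-coated wells in medium containing drug or DMSO. After 24 h, stained with 2 μM calcein AM for 15 min, medium replaced, and tube networks imaged by fluorescence microscopy. Total tube length quantified from the images and compared with DMSO.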

Cytochrome P450 3A4 [6] = target: T1, Cytochrome P450 3A4; assay: Inhibition of human liver microsome CYP3A4 expressed in baculosomes using fluorogenic-DBOMF as substrate preincubated for 10 mins followed by substrate addition and measured after 60 mins by fluorescence based assay; format: ADME, microsomes
[7] = target: Non-selective voltage-gated ion channel VDAC1 (Homo sapiens) (UniProt P21796); assay: Binding affinity to VDAC1 in HUVEC assessed as AMPK phosphorylation at Thr172 residue after 24 hrs by Western blot analysis; format: cell-based
[8] = target: Non-selective voltage-gated ion channel VDAC1 (Homo sapiens) (UniProt P21796); assay: Binding affinity to VDAC1 in HUVEC assessed as ACC1 phosphorylation at Ser79 residue at 0.01 to 1 uM after 24 hrs by Western blot analysis; format: cell-based
Procedure, shortened: (§3)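 HUVEC treated with 0.01, 0.03, 0.1, 0.3 or 1 μM drug, or DMSO, for 24 h. Lysed in RIPA buffer, protein normalized, then run on Western blot: 5% BSA block 1 h, primary antibody overnight at 4 °C, secondary 1 h, chemiluminescence imaging. Band gray value and area quantified; mean ± SD of three independent experiments.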

HUVEC [9] = assay: Binding affinity to NPC1/VDAC1 in HUVEC assessed as reduction in mTOR phosphorylation at Ser2481 residue up to 1 uM after 24 hrs Western blot analysis; format: cell-based; settings: Homo sapiens; procedure, shortened: as §3
HUVEC [10] = assay: Binding affinity to NPC1/VDAC1 in HUVEC assessed as reduction in mTOR-mediated S6K phosphorylation at Thr389 residue up to 1 uM after 24 hrs Western blot analysis; format: cell-based; settings: Homo sapiens; procedure, shortened: as §3

Compound	inhibition at 1 h, 1 µM (CYP3A4)	IC50 (HUVEC [1])	other results
CCc1nccn1C[C@@]1(c2ccc(Cl)cc2Cl)OC[C@@H](COc2ccc(N3CCN(c4ccc(-n5cnn(C(C)CC)c5=O)cc4)CC3)cc2)O1 (some centres undefined)	7%	224 nM	–
CCC(C)n1ncn(-c2ccc(N3CCN(c4ccc(OC[C@@H]5CO[C@@](CC)(c6ccc(Cl)cc6Cl)O5)cc4)CC3)cc2)c1=O (some centres undefined)	–	353 nM	inhibition (INH) (Cytochrome P450 3A4 [2]): Not Active
CCC(C)n1ncn(-c2ccc(N3CCN(c4ccc(OC[C@@H]5CO[C@@](Cn6cnc(C)n6)(c6ccc(Cl)cc6Cl)O5)cc4)CC3)cc2)c1=O (some centres undefined)	30%	272 nM	–
CCC(C)n1ncn(-c2ccc(N3CCN(c4ccc(OC[C@@H]5CO[C@@](Cn6ccnc6-c6ccccc6)(c6ccc(Cl)cc6Cl)O5)cc4)CC3)cc2)c1=O (some centres undefined)	23%	136 nM	Activity [3]: Active
CCC(C)n1ncn(-c2ccc(N3CCN(c4ccc(OC[C@@H]5CO[C@@](Cn6cnc(C(F)(F)F)n6)(c6ccc(Cl)cc6Cl)O5)cc4)CC3)cc2)c1=O (some centres undefined)	–	270 nM	inhibition (INH) (Cytochrome P450 3A4 [2]): Not Active; Activity [4]: Active
CCC(C)n1ncn(-c2ccc(N3CCN(c4ccc(OC[C@@H]5CO[C@@](CN(C)C)(c6ccc(Cl)cc6Cl)O5)cc4)CC3)cc2)c1=O (some centres undefined)	–	1400 nM	inhibition (INH) (Cytochrome P450 3A4 [2]): Not Active
CCC(C)n1ncn(-c2ccc(N3CCN(c4ccc(OC[C@@H]5CO[C@@](Cn6cccn6)(c6ccc(Cl)cc6Cl)O5)cc4)CC3)cc2)c1=O (some centres undefined)	–	307 nM	inhibition (INH) (Cytochrome P450 3A4 [2]): Not Active
CCC(C)n1ncn(-c2ccc(N3CCN(c4ccc(OCC5COC(Cn6cncn6)(c6ccc(Cl)cc6Cl)O5)cc4)CC3)cc2)c1=O (centres undefined) [ITRACONAZOLE]	84%	–	inhibition at 5 µM (HUVEC [5]): 45%; Activity [4]: Active
CCC(C)n1ncn(-c2ccc(N3CCN(c4ccc(OC[C@@H]5CO[C@@](CC6CCCC6)(c6ccc(Cl)cc6Cl)O5)cc4)CC3)cc2)c1=O (some centres undefined)	–	512 nM	inhibition (INH) (Cytochrome P450 3A4 [2]): Not Active
CCC(C)n1ncn(-c2ccc(N3CCN(c4ccc(OC[C@@H]5CO[C@@](CN6CCN(C)CC6)(c6ccc(Cl)cc6Cl)O5)cc4)CC3)cc2)c1=O (some centres undefined)	18%	396 nM	–
CCC(C)n1ncn(-c2ccc(N3CCN(c4ccc(OC[C@@H]5CO[C@@](CBr)(c6ccc(Cl)cc6Cl)O5)cc4)CC3)cc2)c1=O (some centres undefined)	3%	569 nM	–
CCC(C)n1ncn(-c2ccc(N3CCN(c4ccc(OC[C@@H]5CO[C@@](Cn6cc(C(F)(F)F)nc6C)(c6ccc(Cl)cc6Cl)O5)cc4)CC3)cc2)c1=O (some centres undefined)	–	441 nM	inhibition (INH) (Cytochrome P450 3A4 [2]): Not Active
CCC(C)n1ncn(-c2ccc(N3CCN(c4ccc(OC[C@@H]5COC(c6ccc(Cl)cc6Cl)O5)cc4)CC3)cc2)c1=O (mixture of isomers)	–	328 nM	inhibition (INH) (Cytochrome P450 3A4 [2]): Not Active
CCC(C)n1ncn(-c2ccc(N3CCN(c4ccc(OC[C@@H]5CO[C@@](Cc6ccccc6)(c6ccc(Cl)cc6Cl)O5)cc4)CC3)cc2)c1=O (some centres undefined)	–	513 nM	inhibition (INH) (Cytochrome P450 3A4 [2]): Not Active
CCC(C)n1ncn(-c2ccc(N3CCN(c4ccc(OC[C@@H]5CO[C@@](Cn6ccnc6)(c6ccc(Cl)cc6Cl)O5)cc4)CC3)cc2)c1=O (some centres undefined)	99%	85 nM	–
CCC(C)n1ncn(-c2ccc(N3CCN(c4ccc(OC[C@@H]5CO[C@@](Cn6cc(C)nc6C)(c6ccc(Cl)cc6Cl)O5)cc4)CC3)cc2)c1=O (some centres undefined)	38%	492 nM	–
CCC(C)n1ncn(-c2ccc(N3CCN(c4ccc(OC[C@@H]5CO[C@@](Cn6ccnc6C)(c6ccc(Cl)cc6Cl)O5)cc4)CC3)cc2)c1=O (some centres undefined)	71%	173 nM	–
CCC(C)n1ncn(-c2ccc(N3CCN(c4ccc(OC[C@@H]5CO[C@@](Cn6c(C)cnc6C)(c6ccc(Cl)cc6Cl)O5)cc4)CC3)cc2)c1=O (some centres undefined)	23%	765 nM	–

Second part, led by results:

inhibition at 1 h, 1 µM (CYP3A4)	Compound	IC50 (HUVEC [1])	other results
91%	CCC(C)n1ncn(-c2ccc(N3CCN(c4ccc(OC[C@@H]5CO[C@@](CN6CCNCC6)(c6ccc(Cl)cc6Cl)O5)cc4)CC3)cc2)c1=O (some centres undefined)	608 nM	–
6%	CCC(C)n1ncn(-c2ccc(N3CCN(c4ccc(OC[C@@H]5CO[C@@](Cn6ccnc6C(C)C)(c6ccc(Cl)cc6Cl)O5)cc4)CC3)cc2)c1=O (some centres undefined)	84 nM	Activity [4]: Active
17%	CCC(C)n1ncn(-c2ccc(N3CCN(c4ccc(OC[C@@H]5CO[C@@](Cn6ncnn6)(c6ccc(Cl)cc6Cl)O5)cc4)CC3)cc2)c1=O (some centres undefined)	124 nM	–
27%	CCC(C)n1ncn(-c2ccc(N3CCN(c4ccc(OC[C@@H]5CO[C@@](Cn6nc(C)nc6C)(c6ccc(Cl)cc6Cl)O5)cc4)CC3)cc2)c1=O (some centres undefined)	221 nM	–
16%	CCC(C)n1ncn(-c2ccc(N3CCN(c4ccc(OC[C@@H]5CO[C@@](CN6CCOCC6)(c6ccc(Cl)cc6Cl)O5)cc4)CC3)cc2)c1=O (some centres undefined)	1180 nM	–
18%	CCC(C)n1ncn(-c2ccc(N3CCN(c4ccc(OC[C@@H]5CO[C@@](Cn6nnnc6-c6ccccc6)(c6ccc(Cl)cc6Cl)O5)cc4)CC3)cc2)c1=O (some centres undefined)	119 nM	–
2%	CCC(C)n1ncn(-c2ccc(N3CCN(c4ccc(OC[C@@H]5CO[C@@](Cn6cnnn6)(c6ccc(Cl)cc6Cl)O5)cc4)CC3)cc2)c1=O (some centres undefined)	–	EC50 (Cytochrome P450 3A4 [6]): > 20000 nM; Activity [4]: Active; Activity [7]: Dose-dependent effect; Activity [8]: Active; Activity (HUVEC [9]): Active; Activity (HUVEC [10]): Active; Activity [3]: Active
98%	CCC(C)n1ncn(-c2ccc(N3CCN(c4ccc(OC[C@@H]5CO[C@@](Cn6cnc(C)c6)(c6ccc(Cl)cc6Cl)O5)cc4)CC3)cc2)c1=O (some centres undefined)	102 nM	–
7%	CCC(C)n1ncn(-c2ccc(N3CCN(c4ccc(OC[C@@H]5CO[C@@](Cn6nnnc6C)(c6ccc(Cl)cc6Cl)O5)cc4)CC3)cc2)c1=O (some centres undefined)	101 nM	–
